Results: ChEMBL document CHEMBL3585281, “Antibacterial Labdane Diterpenoids from Vitex vestita” (2015)
Converted amounts (≈) assume the structure as drawn.

Assays:
Format in all cases: functional
Bacillus cereus [1] = assay: Antibacterial activity against Bacillus cereus CIP 6624 after 18 hrs by agar dilution method; settings: CIP 6624, 18 h
How it was run: (§1)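 Agar-dilution MIC against Gram-positive strains. Compounds in DMSO, geometric dilutions giving final 100−0.75 mg/L in Mueller Hinton agar. Strains grown 18 h at 37 °C in trypticase soy broth, diluted in sterile water, spotted by Steers inoculator (about 1000 UFC/spot). Plates incubated 18 h at 37 °C; DMSO blank; ofloxacin positive control. MIC = lowest concentration with no visible growth.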

Enterococcus faecalis [2] = assay: Antibacterial activity against Enterococcus faecalis N520 after 18 hrs by agar dilution method; settings: N520, 18 h; how it was run: as §1
Corynebacterium striatum = assay: Antibacterial activity against Corynebacterium striatum N840 after 18 hrs by agar dilution method; settings: N840, 18 h; how it was run: as §1
Enterococcus faecium [3] = assay: Antibacterial activity against Enterococcus faecium N733 after 18 hrs by agar dilution method; settings: N733, 18 h; how it was run: as §1
Staphylococcus aureus [4] = assay: Antibacterial activity against Staphylococcus aureus CRBIP 2121 after 18 hrs by agar dilution method; settings: CRBIP 2121, 18 h; how it was run: as §1
Enterococcus faecium [5] = assay: Antibacterial activity against Enterococcus faecium CIP 107387 after 18 hrs by agar dilution method; settings: CIP 107387, 18 h; how it was run: as §1
Staphylococcus aureus [6] = assay: Antibacterial activity against Staphylococcus aureus CIP 5710 after 18 hrs by agar dilution method; settings: CIP 5710, 18 h; how it was run: as §1
Listeria innocua = assay: Antibacterial activity against Listeria innocua E044 after 18 hrs by agar dilution method; settings: E044, 18 h; how it was run: as §1
Listeria monocytogenes [7] = assay: Antibacterial activity against Listeria monocytogenes N783 after 18 hrs by agar dilution method; settings: N783, 18 h; how it was run: as §1
MRC5 [8] = assay: Cytotoxicity against human MRC5 cells assessed as growth inhibition at 10^-5 M after 72 hrs by MTS assay relative to control; settings: MRC5, 72 h, read-out: GI
How it was run: (§2)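 Cells from ATCC; HCT-116 grown in RPMI 1640 and MRC5 in DMEM, each with 10% FCS and 1% glutamine, 37 °C, 5% CO2. Seeded at 2.5 × 10^3 cells/well, cultured 24 h, then exposed to compounds at 1 and 10 μM final for 72 h. MTS read-out, absorbance 490 nm; percent index from treated/control OD490 × 100, three experiments.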

Listeria monocytogenes [9] = assay: Antibacterial activity against Listeria monocytogenes N851 after 18 hrs by agar dilution method; settings: N851, 18 h; how it was run: as §1
Enterococcus hirae = assay: Antibacterial activity against Enterococcus hirae CIP 5855 after 18 hrs by agar dilution method; settings: CIP 5855, 18 h; how it was run: as §1
MRC5 [10] = assay: Cytotoxicity against human MRC5 cells assessed as growth inhibition at 10^-6 M after 72 hrs by MTS assay relative to control; settings: MRC5, 72 h, read-out: GI; how it was run: as §2
Staphylococcus aureus [11] = assay: Antibacterial activity against Staphylococcus aureus ATCC 9144 oxford after 18 hrs by agar dilution method; how it was run: as §1
Bacillus cereus [12] = assay: Antibacterial activity against Bacillus cereus N258 after 18 hrs by agar dilution method; settings: N258, 18 h; how it was run: as §1
Enterococcus gallinarum [13] = assay: Antibacterial activity against Enterococcus gallinarum CIP 105985 after 18 hrs by agar dilution method; settings: CIP 105985, 18 h; how it was run: as §1
[14] = test system: Staphylococcus epidermidis; assay: Antibacterial activity against Staphylococcus epidermidis CIP 53124 after 18 hrs by agar dilution method; settings: CIP 53124, 18 h; how it was run: as §1
Staphylococcus aureus [15] = assay: Antibacterial activity against Staphylococcus aureus CIP 53154 after 18 hrs by agar dilution method; settings: CIP 53154, 18 h; how it was run: as §1
Listeria monocytogenes [16] = assay: Antibacterial activity against Listeria monocytogenes CIP 103575 after 18 hrs by agar dilution method; settings: CIP 103575, 18 h; how it was run: as §1
Enterococcus faecalis [17] = assay: Antibacterial activity against Enterococcus faecalis CIP 104676 after 18 hrs by agar dilution method; settings: CIP 104676, 18 h; how it was run: as §1
Enterococcus gallinarum [18] = assay: Antibacterial activity against Enterococcus gallinarum N489 after 18 hrs by agar dilution method; settings: N489, 18 h; how it was run: as §1
Staphylococcus aureus [19] = assay: Antibacterial activity against Staphylococcus aureus CIP 53156 after 18 hrs by agar dilution method; settings: CIP 53156, 18 h; how it was run: as §1
[20] = test system: Staphylococcus saprophyticus; assay: Antibacterial activity against Staphylococcus saprophyticus CIP 76125 after 18 hrs by agar dilution method; settings: CIP 76125, 18 h; how it was run: as §1
Enterococcus faecium [21] = assay: Antibacterial activity against Enterococcus faecium N823 after 18 hrs by agar dilution method; settings: N823, 18 h; how it was run: as §1
HCT-116 [22] = assay: Cytotoxicity against human HCT116 cells assessed as growth inhibition at 10^-6 M after 72 hrs by MTS assay relative to control; settings: HCT-116, 72 h, read-out: GI; how it was run: as §2
Enterococcus avium = assay: Antibacterial activity against Enterococcus avium CIP 104053 after 18 hrs by agar dilution method; settings: CIP 104053, 18 h; how it was run: as §1
[23] = test system: Staphylococcus intermedius; assay: Antibacterial activity against Staphylococcus intermedius N987 after 18 hrs by agar dilution method; settings: N987, 18 h; how it was run: as §1
[24] = test system: Enterococcus casseliflavus; assay: Antibacterial activity against Enterococcus casseliflavus CIP 103018 after 18 hrs by agar dilution method; settings: CIP 103018, 18 h; how it was run: as §1
Bacillus cereus [25] = assay: Antibacterial activity against Bacillus cereus N190 after 18 hrs by agar dilution method; settings: N190, 18 h; how it was run: as §1
HCT-116 [26] = assay: Cytotoxicity against human HCT116 cells assessed as growth inhibition at 10^-5 M after 72 hrs by MTS assay relative to control; settings: HCT-116, 72 h, read-out: GI; how it was run: as §2
Enterococcus faecalis [27] = assay: Antibacterial activity against Enterococcus faecalis CIP 103214 after 18 hrs by agar dilution method; settings: CIP 103214, 18 h; how it was run: as §1
Enterococcus durans = assay: Antibacterial activity against Enterococcus durans CIP 104999 after 18 hrs by agar dilution method; settings: CIP 104999, 18 h; how it was run: as §1
[28] = test system: Staphylococcus haemolyticus; assay: Antibacterial activity against Staphylococcus haemolyticus CIP 8156 after 18 hrs by agar dilution method; settings: CIP 8156, 18 h; how it was run: as §1
Mammaliicoccus sciuri = assay: Antibacterial activity against Staphylococcus sciuri N993 after 18 hrs by agar dilution method; settings: N993, 18 h; how it was run: as §1
[29] = test system: Staphylococcus lugdunensis; assay: Antibacterial activity against Staphylococcus lugdunensis ATCC 43809 after 18 hrs by agar dilution method; settings: ATCC 43809, 18 h; how it was run: as §1
Enterococcus faecium [30] = assay: Antibacterial activity against Enterococcus faecium N507 after 18 hrs by agar dilution method; settings: N507, 18 h; how it was run: as §1
Staphylococcus aureus [31] = assay: Antibacterial activity against Staphylococcus aureus CIP 483 after 18 hrs by agar dilution method; settings: CIP 483, 18 h; how it was run: as §1
Bacillus spizizenii = assay: Antibacterial activity against Bacillus subtilis ATCC 6633 after 18 hrs by agar dilution method; settings: ATCC 6633, 18 h; how it was run: as §1
[32] = test system: Staphylococcus saprophyticus; assay: Antibacterial activity against Staphylococcus saprophyticus E260 after 18 hrs by agar dilution method; settings: E260, 18 h; how it was run: as §1
Enterococcus faecium [33] = assay: Antibacterial activity against Enterococcus faecium N490 after 18 hrs by agar dilution method; settings: N490, 18 h; how it was run: as §1
Staphylococcus aureus [34] = assay: Antibacterial activity against Staphylococcus aureus CIP 7625 after 18 hrs by agar dilution method; settings: CIP 7625, 18 h; how it was run: as §1
Enterococcus faecalis [35] = assay: Antibacterial activity against Enterococcus faecalis N491 after 18 hrs by agar dilution method; settings: N491, 18 h; how it was run: as §1
Enterococcus faecalis [36] = assay: Antibacterial activity against Enterococcus faecalis N518 after 18 hrs by agar dilution method; settings: N518, 18 h; how it was run: as §1
Enterococcus gallinarum [37] = assay: Antibacterial activity against Enterococcus gallinarum N492 after 18 hrs by agar dilution method; settings: N492, 18 h; how it was run: as §1
[38] = test system: Enterococcus casseliflavus; assay: Antibacterial activity against Enterococcus casseliflavus N487 after 18 hrs by agar dilution method; settings: N487, 18 h; how it was run: as §1
Staphylococcus aureus [39] = assay: Antibacterial activity against Staphylococcus aureus ATCC 25923 after 18 hrs by agar dilution method; settings: ATCC 25923, 18 h; how it was run: as §1
Listeria monocytogenes [40] = assay: Antibacterial activity against Listeria monocytogenes N836 after 18 hrs by agar dilution method; settings: N836, 18 h; how it was run: as §1
Enterococcus faecium [41] = assay: Antibacterial activity against Enterococcus faecium CIP 103014 after 18 hrs by agar dilution method; settings: CIP 103014, 18 h; how it was run: as §1
Streptococcus agalactiae = assay: Antibacterial activity against Streptococcus agalactiae CIP 103227 after 18 hrs by agar dilution method; settings: ATCC 13813, 18 h; how it was run: as §1
Bacillus cereus [42] = assay: Antibacterial activity against Bacillus cereus N349 after 18 hrs by agar dilution method; settings: N349, 18 h; how it was run: as §1

With `C=C1CC[C@H]2C(C)(C)CCC[C@]2(C)[C@H]1C[C@H](O)C1=CC(=O)OC1O` (stereo not given in full) the MIC (Bacillus cereus [1]) was 24 µM (≈ 8.03 µg/mL), the MIC (Enterococcus faecalis [2]) was 96 µM (≈ 32.1 µg/mL) and the MIC (Corynebacterium striatum) was 96 µM (≈ 32.1 µg/mL). For the same compound, the MIC (Enterococcus faecium [3]) was greater than 96 µM, the MIC (Staphylococcus aureus [4]) was 48 µM (≈ 16.1 µg/mL) and the MIC (Enterococcus faecium [5]) was greater than 96 µM. For the same compound, the MIC (Staphylococcus aureus [6]) was 48 µM (≈ 16.1 µg/mL), the MIC (Listeria innocua) was greater than 96 µM and the MIC (Listeria monocytogenes [7]) was 96 µM (≈ 32.1 µg/mL). The inhibition of growth at 10 µM (MRC5 [8]) was 67%, the MIC (Listeria monocytogenes [9]) was 96 µM (≈ 32.1 µg/mL) and the MIC (Enterococcus hirae) was greater than 96 µM. For the same compound, the inhibition of growth at 1 µM (MRC5 [10]) was 19%, the MIC (Staphylococcus aureus [11]) was 48 µM (≈ 16.1 µg/mL) and the MIC (Bacillus cereus [12]) was 24 µM (≈ 8.03 µg/mL). For the same compound, the MIC (Enterococcus gallinarum [13]) was greater than 96 µM, the MIC [14] was 48 µM (≈ 16.1 µg/mL) and the MIC (Staphylococcus aureus [15]) was 48 µM (≈ 16.1 µg/mL). The MIC (Listeria monocytogenes [16]) was 96 µM (≈ 32.1 µg/mL), the MIC (Enterococcus faecalis [17]) was 96 µM (≈ 32.1 µg/mL) and the MIC (Enterococcus gallinarum [18]) was 96 µM (≈ 32.1 µg/mL). It also gave an MIC (Staphylococcus aureus [19]) of 48 µM (≈ 16.1 µg/mL), an MIC [20] of 48 µM (≈ 16.1 µg/mL) and an MIC (Enterococcus faecium [21]) greater than 96 µM. The inhibition of growth at 1 µM (HCT-116 [22]) was 1%, the MIC (Enterococcus avium) was 96 µM (≈ 32.1 µg/mL) and the MIC [23] was 24 µM (≈ 8.03 µg/mL). The MIC [24] was greater than 96 µM, the MIC (Bacillus cereus [25]) was 24 µM (≈ 8.03 µg/mL) and the inhibition of growth at 10 µM (HCT-116 [26]) was 90%. It also gave an MIC (Enterococcus faecalis [27]) greater than 96 µM, an MIC (Enterococcus durans) of 48 µM (≈ 16.1 µg/mL) and an MIC [28] of 24 µM (≈ 8.03 µg/mL). For the same compound, the MIC (Mammaliicoccus sciuri) was 96 µM (≈ 32.1 µg/mL), the MIC [29] was 48 µM (≈ 16.1 µg/mL) and the MIC (Enterococcus faecium [30]) was greater than 96 µM. For the same compound, the MIC (Staphylococcus aureus [31]) was 48 µM (≈ 16.1 µg/mL), the MIC (Bacillus spizizenii) was 12 µM (≈ 4.01 µg/mL) and the MIC [32] was 48 µM (≈ 16.1 µg/mL). The MIC (Enterococcus faecium [33]) was greater than 96 µM, the MIC (Staphylococcus aureus [34]) was 48 µM (≈ 16.1 µg/mL) and the MIC (Enterococcus faecalis [35]) was 96 µM (≈ 32.1 µg/mL). For the same compound, the MIC (Enterococcus faecalis [36]) was greater than 96 µM, the MIC (Enterococcus gallinarum [37]) was 96 µM (≈ 32.1 µg/mL) and the MIC [38] was greater than 96 µM. It also gave an MIC (Staphylococcus aureus [39]) of 48 µM (≈ 16.1 µg/mL), an MIC (Listeria monocytogenes [40]) of 96 µM (≈ 32.1 µg/mL) and an MIC (Enterococcus faecium [41]) greater than 96 µM. For the same compound, the MIC (Streptococcus agalactiae) was 24 µM (≈ 8.03 µg/mL) and the MIC (Bacillus cereus [42]) was 24 µM (≈ 8.03 µg/mL).
